{"source": "ChEMBL document CHEMBL3877330", "about": "“Synthesis and Antitumor Activity Evaluation of a Novel Combi-nitrosourea Prodrug: BGCNU” (ACS Med Chem Lett, 2017)", "key": {"[1]": {"assay": "Cytotoxicity against AGT-positive human SF763 cells assessed as reduction in cell viability measured after 24 hrs by CCK8 assay", "assay_type": "functional, cell-based", "conditions": "SF763, 24 h"}, "[2]": {"assay": "Cytotoxicity against AGT-positive human SF767 cells assessed as reduction in cell viability measured after 24 hrs by CCK8 assay", "assay_type": "functional, cell-based", "conditions": "SF767, 24 h"}, "[3]": {"assay": "Cytotoxicity against AGT-positive human SF767 cells assessed as reduction in cell viability pretreated with O6-BG for 2 hrs followed by addition of compound measured after 24 hrs by CCK8 assay", "assay_type": "functional, cell-based", "procedure,_shortened": "(§1)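 Nitrosourea combined with 20 µM O6-BG. Survival curves were generated for the glioma cells across a range of drug concentrations, and IC50 was read from those curves.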"}, "[4]": {"assay": "Cytotoxicity against AGT-deficient human SF126 cells assessed as reduction in cell viability measured after 24 hrs by CCK8 assay", "assay_type": "functional, cell-based", "conditions": "SF-126, 24 h"}, "[5]": {"assay": "Cytotoxicity against AGT-deficient human SF126 cells assessed as reduction in cell viability pretreated with O6-BG for 2 hrs followed by addition of compound measured after 24 hrs by CCK8 assay", "assay_type": "functional, cell-based", "conditions": "SF-126", "procedure,_shortened": "as §1"}, "[6]": {"biological_target": "T1, Methylated-DNA--protein-cysteine methyltransferase (Homo sapiens) (UniProt P16455)", "T1 sequence (whole entry)": "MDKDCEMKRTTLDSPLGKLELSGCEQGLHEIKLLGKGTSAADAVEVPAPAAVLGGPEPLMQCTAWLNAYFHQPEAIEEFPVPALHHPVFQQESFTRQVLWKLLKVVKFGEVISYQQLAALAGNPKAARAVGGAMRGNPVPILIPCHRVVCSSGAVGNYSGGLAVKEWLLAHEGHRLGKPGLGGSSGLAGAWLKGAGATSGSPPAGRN", "assay": "Inhibition of AGT in human SF763 cells assessed as increase in dG-dC crosslinking incubated for 12 hrs by HPLC-ESI-MS/MS analysis", "assay_type": "cell-based", "procedure,_shortened": "(§2)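 Glioma cells exposed to drug at 0.1, 0.2, 0.4 and 0.6 mM. Genomic DNA then extracted and dG-dC interstrand cross-link levels quantified by HPLC-ESI-MS/MS. Triplicate determinations (n=3) per concentration.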"}, "[7]": {"biological_target": "T1, Methylated-DNA--protein-cysteine methyltransferase (Homo sapiens)", "assay": "Inhibition of AGT in human SF767 cells assessed as increase in dG-dC crosslinking incubated for 12 hrs by HPLC-ESI-MS/MS analysis", "assay_type": "cell-based", "procedure,_shortened": "as §2"}, "SF-126 [8]": {"tested_on": "SF-126", "assay": "Binding affinity to DNA in AGT-deficient human SF126 cells assessed as increase in dG-dC crosslinking incubated for 12 hrs by HPLC-ESI-MS/MS analysis", "assay_type": "cell-based", "procedure,_shortened": "as §2"}, "Bos taurus": {"species": "Bos taurus", "assay": "Binding affinity to calf thymus DNA assessed as increase in dG-dC crosslinking incubated for 12 hrs under dark condition by HPLC-ESI-MS/MS analysis", "procedure,_shortened": "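Calf thymus DNA treated directly with drug at 0.1, 0.2, 0.4 and 0.6 mM. dG-dC cross-link levels measured by HPLC-ESI-MS/MS.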"}, "[9]": {"assay": "Cytotoxicity against AGT-positive human SF763 cells assessed as reduction in cell viability pretreated with O6-BG for 2 hrs followed by addition of compound measured after 24 hrs by CCK8 assay", "assay_type": "functional, cell-based", "procedure,_shortened": "as §1"}, "[10]": {"assay": "Potency index, ratio of ACNU IC50 to test compound IC50 for AGT-positive human SF763 cells", "assay_type": "functional", "procedure,_shortened": "(§3)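 Cell survival curves were run in human glioma cells, with SF763 high in AGT and SF126 lacking AGT. IC50 values came from the curves. The index is the IC50 of ACNU or BCNU alone divided by the test compound's IC50.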"}, "[11]": {"assay": "Potency index, ratio of ACNU IC50 in combination with O6-BG to test compound IC50 for AGT-positive human SF763 cells", "assay_type": "functional", "procedure,_shortened": "(§4)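 Survival curves were run in AGT-high human glioma SF763 cells. […] The index is the IC50 of the combination divided by the test compound's IC50.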"}, "[12]": {"assay": "Potency index, ratio of BCNU IC50 to test compound IC50 for AGT-positive human SF763 cells", "assay_type": "functional", "procedure,_shortened": "as §3"}, "[13]": {"assay": "Potency index, ratio of BCNU IC50 in combination with O6-BG to test compound IC50 for AGT-positive human SF763 cells", "assay_type": "functional", "procedure,_shortened": "as §4"}, "SF-126 [14]": {"tested_on": "SF-126", "assay": "Potency index, ratio of ACNU IC50 to test compound IC50 for AGT-deficient human SF126 cells", "assay_type": "functional", "procedure,_shortened": "as §3"}, "[15]": {"assay": "n-Octanol/water partition coefficient, log P of the compound at 2 mM by HPLC analysis", "assay_type": "physicochemical"}}}
{"smiles": "Cc1ncc(CNC(=O)N(CCCl)N=O)c(N)n1", "note": "[NIMUSTINE]", "values": [{"measurement": "IC50", "setting": "[1]", "value": 1600, "unit": "µM"}, {"measurement": "IC50", "setting": "[2]", "value": 570, "unit": "µM"}, {"measurement": "IC50", "setting": "[3]", "value": 400, "unit": "µM"}, {"measurement": "IC50", "setting": "[4]", "value": 450, "unit": "µM"}, {"measurement": "IC50", "setting": "[5]", "value": 360, "unit": "µM"}, {"measurement": "inhibition", "setting": "[6]", "value": "Dose-dependent effect"}, {"measurement": "inhibition", "setting": "[7]", "value": "Dose-dependent effect"}, {"measurement": "Activity", "setting": "SF-126 [8]", "value": "Dose-dependent effect"}, {"measurement": "Activity", "setting": "Bos taurus", "value": "Dose-dependent effect"}]}
{"smiles": "O=NN(CCCl)C(=O)NCCCl", "note": "[CARMUSTINE]", "values": [{"measurement": "IC50", "setting": "[1]", "value": 350, "unit": "µM"}, {"measurement": "IC50", "setting": "[9]", "value": 200, "unit": "µM"}, {"measurement": "IC50", "setting": "[2]", "value": 130, "unit": "µM"}, {"measurement": "IC50", "setting": "[3]", "value": 120, "unit": "µM"}, {"measurement": "IC50", "setting": "[4]", "value": 85, "unit": "µM"}, {"measurement": "IC50", "setting": "[5]", "value": 55, "unit": "µM"}, {"measurement": "inhibition", "setting": "[6]", "value": "Dose-dependent effect"}, {"measurement": "inhibition", "setting": "[7]", "value": "Dose-dependent effect"}, {"measurement": "Activity", "setting": "SF-126 [8]", "value": "Dose-dependent effect"}, {"measurement": "Activity", "setting": "Bos taurus", "value": "Dose-dependent effect"}]}
{"smiles": "Nc1nc(OCc2ccccc2)c2ncn(CCNC(=O)N(CCCl)N=O)c2n1", "values": [{"measurement": "IC50", "setting": "[1]", "value": 60, "unit": "µM"}, {"measurement": "Ratio IC50", "setting": "[10]", "value": 27}, {"measurement": "Ratio IC50", "setting": "[11]", "value": 17}, {"measurement": "Ratio IC50", "setting": "[12]", "value": 5.8}, {"measurement": "Ratio IC50", "setting": "[13]", "value": 3.3}, {"measurement": "IC50", "setting": "[2]", "value": 58, "unit": "µM"}, {"measurement": "IC50", "setting": "[4]", "value": 52, "unit": "µM"}, {"measurement": "Ratio IC50", "setting": "SF-126 [14]", "value": "7 - 9"}, {"measurement": "inhibition", "setting": "[6]", "value": "Dose-dependent effect"}, {"measurement": "inhibition", "setting": "[7]", "value": "Dose-dependent effect"}, {"measurement": "Activity", "setting": "SF-126 [8]", "value": "Dose-dependent effect"}, {"measurement": "Activity", "setting": "Bos taurus", "value": "Dose-dependent effect"}, {"measurement": "logP at 2000 µM", "setting": "[15]", "value": 1.81}]}
